Tested on: Fibroblast
Test: Multiplex assay against human fibroblast
Type: toxicity, cell-based
Outline: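 Per cents of healthy-nucleus cells form the tubulin, mitochondrial-mass and membrane-permeability phenotype values. Live cells were stained at seeding with Hoechst33342, BioTracker Green Microtubule Cytoskeleton Dye, MitoTracker Red and Annexin V Alexa Fluor 680. After compound addition they were imaged on a CQ1 microscope at 37°C and 5% CO2, and CellPathfinder machine-learning gating split them into Hoechst high-intensity objects or normal cells, normal cells into healthy, pyknosed or fragmented nuclei, and pyknosed cells into mitotic or apoptotic.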

[1] = 12 h, 1 µM, compound concentration 1 uM, replicate 1
[2] = 12 h, 1 µM, compound concentration 1 uM, replicate 2
[3] = 12 h, 10 µM, compound concentration 10 uM, replicate 1
[4] = 12 h, 10 µM, compound concentration 10 uM, replicate 2
[5] = 24 h, 1 µM, compound concentration 1 uM, replicate 1
[6] = 24 h, 1 µM, compound concentration 1 uM, replicate 2
[7] = 24 h, 10 µM, compound concentration 10 uM, replicate 1
[8] = 24 h, 10 µM, compound concentration 10 uM, replicate 2
[9] = 48 h, 1 µM, compound concentration 1 uM, replicate 1
[10] = 48 h, 1 µM, compound concentration 1 uM, replicate 2
[11] = 48 h, 10 µM, compound concentration 10 uM, replicate 1
[12] = 48 h, 10 µM, compound concentration 10 uM, replicate 2

Structure (SMILES): COc1cc(OC2CCN(C(C)=O)CC2)ccc1C(=O)N1CCC(N2C(=O)OCc3ccccc32)CC1
- Population Apoptotic (%) [1]: 41%
- Population Fragmented Nuclei (%) [1]: 12%
- Population Healthy Nuclei (%) [1]: 64%
- Population Hoechst High Intensity Objects (%) [1]: 5%
- Population Membrane Permeable-Phenotype (%) [1]: 2%
- Population Mitochondria Different-Phenotype (%) [1]: 5%
- Population Mitotic Cells (%) [1]: 58%
- Population Normal (%) [1]: 94%
- Population Pyknosed Nuclei (%) [1]: 22%
- Population Tubulin-Different-Phenotype (%) [1]: 32%
- Total Cell Count [1]: 157
- Population Apoptotic (%) [2]: 40%
- Population Fragmented Nuclei (%) [2]: 29%
- Population Healthy Nuclei (%) [2]: 52%
- Population Hoechst High Intensity Objects (%) [2]: 3%
- Population Membrane Permeable-Phenotype (%) [2]: 0%
- Population Mitochondria Different-Phenotype (%) [2]: 3%
- Population Mitotic Cells (%) [2]: 59%
- Population Normal (%) [2]: 96%
- Population Pyknosed Nuclei (%) [2]: 17%
- Population Tubulin-Different-Phenotype (%) [2]: 34%
- Total Cell Count [2]: 159
- Population Apoptotic (%) [3]: 52%
- Population Fragmented Nuclei (%) [3]: 10%
- Population Healthy Nuclei (%) [3]: 73%
- Population Hoechst High Intensity Objects (%) [3]: 3%
- Population Membrane Permeable-Phenotype (%) [3]: 0%
- Population Mitochondria Different-Phenotype (%) [3]: 6%
- Population Mitotic Cells (%) [3]: 48%
- Population Normal (%) [3]: 96%
- Population Pyknosed Nuclei (%) [3]: 16%
- Population Tubulin-Different-Phenotype (%) [3]: 54%
- Total Cell Count [3]: 161
- Population Apoptotic (%) [4]: 37%
- Population Fragmented Nuclei (%) [4]: 32%
- Population Healthy Nuclei (%) [4]: 40%
- Population Hoechst High Intensity Objects (%) [4]: 6%
- Population Membrane Permeable-Phenotype (%) [4]: 2%
- Population Mitochondria Different-Phenotype (%) [4]: 10%
- Population Mitotic Cells (%) [4]: 62%
- Population Normal (%) [4]: 93%
- Population Pyknosed Nuclei (%) [4]: 28%
- Population Tubulin-Different-Phenotype (%) [4]: 56%
- Total Cell Count [4]: 134
- Population Apoptotic (%) [5]: 63%
- Population Fragmented Nuclei (%) [5]: 19%
- Population Healthy Nuclei (%) [5]: 63%
- Population Hoechst High Intensity Objects (%) [5]: 1%
- Population Membrane Permeable-Phenotype (%) [5]: 0%
- Population Mitochondria Different-Phenotype (%) [5]: 4%
- Population Mitotic Cells (%) [5]: 36%
- Population Normal (%) [5]: 98%
- Population Pyknosed Nuclei (%) [5]: 17%
- Population Tubulin-Different-Phenotype (%) [5]: 32%
- Total Cell Count [5]: 170
- Population Apoptotic (%) [6]: 48%
- Population Fragmented Nuclei (%) [6]: 28%
- Population Healthy Nuclei (%) [6]: 51%
- Population Membrane Permeable-Phenotype (%) [6]: 5%
- Population Mitochondria Different-Phenotype (%) [6]: 3%
- Population Mitotic Cells (%) [6]: 51%
- Population Pyknosed Nuclei (%) [6]: 19%
- Population Tubulin-Different-Phenotype (%) [6]: 31%
- Total Cell Count [6]: 155
- Population Apoptotic (%) [7]: 36%
- Population Fragmented Nuclei (%) [7]: 13%
- Population Healthy Nuclei (%) [7]: 74%
- Population Hoechst High Intensity Objects (%) [7]: 7%
- Population Membrane Permeable-Phenotype (%) [7]: 1%
- Population Mitochondria Different-Phenotype (%) [7]: 7%
- Population Mitotic Cells (%) [7]: 63%
- Population Normal (%) [7]: 92%
- Population Pyknosed Nuclei (%) [7]: 11%
- Population Tubulin-Different-Phenotype (%) [7]: 39%
- Total Cell Count [7]: 172
- Population Apoptotic (%) [8]: 43%
- Population Fragmented Nuclei (%) [8]: 34%
- Population Healthy Nuclei (%) [8]: 48%
- Population Membrane Permeable-Phenotype (%) [8]: 3%
- Population Mitochondria Different-Phenotype (%) [8]: 10%
- Population Mitotic Cells (%) [8]: 56%
- Population Pyknosed Nuclei (%) [8]: 17%
- Population Tubulin-Different-Phenotype (%) [8]: 70%
- Total Cell Count [8]: 145
- Population Apoptotic (%) [9]: 40%
- Population Fragmented Nuclei (%) [9]: 14%
- Population Healthy Nuclei (%) [9]: 70%
- Population Hoechst High Intensity Objects (%) [9]: 7%
- Population Membrane Permeable-Phenotype (%) [9]: 0%
- Population Mitochondria Different-Phenotype (%) [9]: 5%
- Population Mitotic Cells (%) [9]: 59%
- Population Normal (%) [9]: 92%
- Population Pyknosed Nuclei (%) [9]: 14%
- Population Tubulin-Different-Phenotype (%) [9]: 35%
- Total Cell Count [9]: 160
- Population Apoptotic (%) [10]: 58%
- Population Fragmented Nuclei (%) [10]: 32%
- Population Healthy Nuclei (%) [10]: 52%
- Population Hoechst High Intensity Objects (%) [10]: 3%
- Population Membrane Permeable-Phenotype (%) [10]: 4%
- Population Mitochondria Different-Phenotype (%) [10]: 4%
- Population Mitotic Cells (%) [10]: 41%
- Population Normal (%) [10]: 96%
- Population Pyknosed Nuclei (%) [10]: 15%
- Population Tubulin-Different-Phenotype (%) [10]: 43%
- Total Cell Count [10]: 163
- Population Apoptotic (%) [11]: 57%
- Population Fragmented Nuclei (%) [11]: 10%
- Population Healthy Nuclei (%) [11]: 79%
- Population Hoechst High Intensity Objects (%) [11]: 5%
- Population Membrane Permeable-Phenotype (%) [11]: 0%
- Population Mitochondria Different-Phenotype (%) [11]: 13%
- Population Mitotic Cells (%) [11]: 42%
- Population Normal (%) [11]: 94%
- Population Pyknosed Nuclei (%) [11]: 9%
- Population Tubulin-Different-Phenotype (%) [11]: 51%
- Total Cell Count [11]: 155
- Population Apoptotic (%) [12]: 56%
- Population Fragmented Nuclei (%) [12]: 36%
- Population Healthy Nuclei (%) [12]: 51%
- Population Hoechst High Intensity Objects (%) [12]: 3%
- Population Membrane Permeable-Phenotype (%) [12]: 3%
- Population Mitochondria Different-Phenotype (%) [12]: 10%
- Population Mitotic Cells (%) [12]: 43%
- Population Normal (%) [12]: 96%
- Population Pyknosed Nuclei (%) [12]: 12%
- Population Tubulin-Different-Phenotype (%) [12]: 69%
- Total Cell Count [12]: 134

Source: ChEMBL document CHEMBL5058577, “EUbOPEN Chemogenomics Library 2 (Multiplex)” (2022)
